Screening data: PubChem, Broad Institute
SIRT5 inh = inhibitors of human sirtuin-5 desuccinylase | Q9NXA8 | Purified SirT5, succinyl-peptide AMC, trypsin-coupled fluorescence | inhibition, % at 15 µM | hit rate 1.1% among 330,000 | AID 652115; in the data active = inhibition above about 15%; inconclusive = no clear call, values can overlap the other calls
Target sequence (Q9NXA8 whole entry, looked up): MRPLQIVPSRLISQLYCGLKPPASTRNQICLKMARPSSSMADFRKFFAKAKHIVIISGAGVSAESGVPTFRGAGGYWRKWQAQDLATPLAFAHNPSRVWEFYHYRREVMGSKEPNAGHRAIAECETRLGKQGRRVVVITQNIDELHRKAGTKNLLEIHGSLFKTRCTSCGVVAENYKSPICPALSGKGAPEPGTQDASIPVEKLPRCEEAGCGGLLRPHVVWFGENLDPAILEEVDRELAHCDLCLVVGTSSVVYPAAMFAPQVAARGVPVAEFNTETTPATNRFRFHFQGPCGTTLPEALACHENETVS
S100A4 MyoIIA = blocks human S100A4 binding to myosin IIA peptide; P26447; S100A4/TAMRA-MyoIIA peptide fluorescence polarization; inhibition, % at 10.7 µM; hit rate 0.14% among 360,000; AID 652163;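 active = mean inhibition of at least 70% across replicates, with every replicate also reaching that level; inconclusive = mean inhibition reaches 70% but some replicates fall short; inactive = mean inhibition below 70%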
Target sequence (P26447 whole entry, looked up): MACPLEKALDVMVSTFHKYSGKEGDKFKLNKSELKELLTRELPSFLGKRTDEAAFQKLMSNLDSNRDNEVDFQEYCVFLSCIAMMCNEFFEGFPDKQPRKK
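Material: S100A4 monomer (human). Medium: Calcium-containing HEPES buffer, pH 7.2. Probe or stimulus: labelled myosin peptide probe, 5 nM. Compound dosing: one concentration per compound. Timing: polarization read 5 min after assay mix addition, stable 5–60 min. Benchmarks: DMSO as neutral control, TFP as positive control.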
PGC1a acetyl inh = PGC1a acetylation modulation, inhibitor mode. U2OS PGC1a acetylation, AlphaScreen anti-acetyl-lysine; with virally co-expressed GCN5 acetyltransferase. inhibition, % at 15.6 µM. hit rate 0.17% among 350,000;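 active = every replicate shows inhibition of at least 40%; inconclusive = mean inhibition at least 40% but some replicate below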
DENV2 CPE = inhibitors of DENV2 cytopathic effect. DENV2-infected cells, cytopathic effect rescue, plate reader. CPE inhibition, % at 9.99 µM. hit rate 1.7% among 350,000; in the data active = CPE inhibition above about 20%, passing the limit was not always enough; inconclusive = no clear call, values can overlap the other calls; tested in BHK-21 cells
Statin myotox sup = suppressors of simvastatin-induced myotoxicity in C2C12 myotubes. ATP luminescence, 48 h; scaled: DMSO 0, geranylgeraniol control 100. hit rate 0.78% among 330,000. rescue of ATP level, % at 7.49 µM;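 active = mean ATP rescue above about 67%, or every replicate alone reaching that limit, limit read from the data, passing the limit was not always enough; inconclusive = no clear call, values can overlap the other calls; inactive = mean under the limit and some replicate under it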;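 note: myotubes were challenged with 10 µM simvastatin during compound exposure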
Large screens that a line does not name were inactive; ! = a repeat was not active. A selection: hits, their analogues and other compounds. The true share with any hit is near 2.9%.

O=c1[nH]c(=O)c2[nH]c(=S)[nH]c2[nH]1	PGC1a acetyl inh 60 (no result: SIRT5 inh)
C=CCOC(=O)C1=C[C@@H](c2ccc(C(F)(F)F)cc2)[C@H](CCCO)[C@@H](OCC)O1	DENV2 CPE 36!
C/C(=N/NC(=O)CNC(=O)Cc1ccccc1)c1ccc(Cl)cc1	none (no result: Statin myotox sup)
CC(=O)N1[C@@H](CO)[C@@H](c2ccc(-c3ccc(C#N)cc3)cc2)C12CN(C(=O)C1CC1)C2	none (no result: SIRT5 inh, Statin myotox sup)
CCC(=O)Nc1ccc2c(c1)C(=O)N(C)C[C@@H](OC)[C@H](C)CN(C(=O)c1ccccn1)[C@@H](C)CO2	DENV2 CPE 27.4
Cc1noc(C)c1S(=O)(=O)N(C)C[C@@H]1OCCCC[C@H](C)Oc2ccc(NC(=O)NC(C)C)cc2C(=O)N([C@H](C)CO)C[C@H]1C	DENV2 CPE 86.4 (no result: Statin myotox sup)
COc1ccccc1NC(=O)/C=C1\SCC(=O)N1C	PGC1a acetyl inh 93.4 (no result: Statin myotox sup)
Cc1ccc(CNc2nc(NC(C)C)nc3ccsc23)c(C)c1	SIRT5 inh 21
Cc1noc(C)c1NC(=O)NCC[C@H]1CC[C@@H](NC(=O)Cc2cccnc2)[C@@H](CO)O1	DENV2 CPE inconclusive
Cc1cc(-c2cc(NC(=O)Cc3c(C)[nH]c4ccccc34)ccc2N(C)c2cccnc2)ccc1F	none (no result: SIRT5 inh, PGC1a acetyl inh, Statin myotox sup)
COc1ccc(-c2cc(N3C(=O)Nc4ccccc4N3O)n[nH]2)cc1OC	DENV2 CPE 38 (no result: SIRT5 inh, PGC1a acetyl inh, Statin myotox sup)
NS(=O)(=O)c1ccc(NC(=O)Nc2ccccc2)cc1	none (no result: PGC1a acetyl inh, Statin myotox sup)
Cc1ccccc1NC(=S)N1CCC(C(=O)c2ccc(F)cc2)CC1	none
C[C@@H]1CN([C@@H](C)CO)S(=O)(=O)c2ccc(Br)cc2O[C@@H]1CN(C)Cc1ccncc1	S100A4 MyoIIA 111
Cc1cnc(C(=O)OCC(=O)c2ccccc2)cn1	S100A4 MyoIIA 94, DENV2 CPE inconclusive (no result: PGC1a acetyl inh)
COc1ccc(NC(=O)N(C)C[C@@H]2Oc3ccc(NS(=O)(=O)c4ccc(F)cc4)cc3CC(=O)N([C@H](C)CO)C[C@H]2C)cc1	none
O=C(c1ccc2c(c1)OCO2)N1CC(=O)N2[C@H](CO)[C@@H](c3ccc(C#CCC4CCCC4)cc3)[C@H]2C1	SIRT5 inh 15.5 (no result: Statin myotox sup)
COc1ccc(N2C(=O)CC(C#N)=C2N)cc1	none (no result: Statin myotox sup)
COc1ccc(C2CC(=O)c3c(O)cc(O)cc3O2)cc1O (centres undefined)	DENV2 CPE 23
CCOc1ccccc1NC(=O)COC(=O)C1CC(=O)N(c2c(C)cccc2C)C1 (centres undefined)	SIRT5 inh 19.1
Cc1ccc(C)c(NC(=S)N2CCC(C(=O)c3ccc(F)cc3)CC2)c1	DENV2 CPE 21 (no result: SIRT5 inh)
Cc1noc(C)c1S(=O)(=O)Nc1ccc2c(c1)C(=O)N([C@H](C)CO)C[C@@H](C)[C@H](CN(C)C(=O)CCC(F)(F)F)OCCCC[C@@H](C)O2	none (no result: Statin myotox sup)
O=C1CN(C(=O)COC(=O)CCNS(=O)(=O)c2ccc(Cl)cc2)c2ccccc2N1	none (no result: Statin myotox sup)
COc1ccc2c3c([nH]c2c1)[C@H](CO)N(C(=O)CN(C)C)CC31CCN(CC2CCCCC2)CC1	none (no result: SIRT5 inh, S100A4 MyoIIA, Statin myotox sup)
CCCN=C1N(CC)C[C@@H]2[C@@H]3C(=O)N(C)C(=O)[C@@H]3[C@](CC)(C(=O)OC)N12	DENV2 CPE 27.9
C[C@H](CO)N1C[C@H](C)[C@@H](CN(C)S(=O)(=O)c2cccs2)Oc2ccc(NS(=O)(=O)c3cccs3)cc2CC1=O	none (no result: SIRT5 inh, S100A4 MyoIIA, DENV2 CPE)
COCCNCC(=O)NC12CC3CC(CC(C3)C1)C2	Statin myotox sup 117.4 (no result: SIRT5 inh, S100A4 MyoIIA, DENV2 CPE)
Cc1ccc(NC(=O)c2nc[nH]c2C(=O)N[C@@H](C)C(=O)OC(C)(C)C)cc1	DENV2 CPE 98 (no result: SIRT5 inh, PGC1a acetyl inh)
O=C(Nc1ccc(F)cc1)C(c1cccc(F)c1)N1CCN(C(=O)c2ccco2)CC1 (centres undefined)	DENV2 CPE 47.2 (no result: PGC1a acetyl inh, Statin myotox sup)
C[C@@H](C(=O)NC1CCN(Cc2ccccc2)CC1)N1C(=O)N2CCc3c([nH]c4ccccc34)[C@@]2(C)C1=O	DENV2 CPE inconclusive (no result: SIRT5 inh)
O=C(Nc1ccc(F)cc1)NC1CCN(Cc2nnnn2Cc2ccco2)CC1	Statin myotox sup 95.1 (no result: SIRT5 inh, S100A4 MyoIIA, DENV2 CPE)
CC(C)C(=O)Nc1ccc2c(c1)C(=O)N(C)[C@H]1CC[C@H](CC(=O)Nc3cccc(F)c3)O[C@@H]1CO2	S100A4 MyoIIA 78.5
COc1ccc2c3c(n(C)c2c1)[C@H](CO)NCC31CCN(C(=O)Nc2ccc3c(c2)OCO3)CC1	none (no result: Statin myotox sup)
CCCCN(CC)C(=O)Cn1ncc2c1-c1cc(C)ccc1OC2	none (no result: PGC1a acetyl inh)
Cc1cccc(C(=O)N2CCC(=O)N([C@H](COCc3ccc(Cl)cc3)Cc3ccccc3)CC2)c1	DENV2 CPE 124.6 (no result: PGC1a acetyl inh, Statin myotox sup)
C[C@@H]1CCCCO[C@@H](CN(C)C)[C@H](C)CN([C@H](C)CO)C(=O)c2cc(NS(=O)(=O)c3cccs3)ccc2O1	none (no result: Statin myotox sup)
Cc1cc(C)nc(/N=C2\NC(=O)CC(C(=O)O)N2c2ccc(Cl)cc2)n1 (centres undefined)	Statin myotox sup 70.4 (no result: SIRT5 inh)
C/C=C/c1ccc([C@@H]2[C@H](CO)N(Cc3cncnc3)C23CN(C(=O)COC)C3)cc1	DENV2 CPE 22.1 (no result: Statin myotox sup)
C[C@@H]1CN([C@H](C)CO)S(=O)(=O)c2ccc(C3=CCCCC3)cc2O[C@@H]1CN(C)C(=O)c1ccc(F)cc1	none
O=C(CCN1C(=O)/C(=C\c2ccccc2F)SC1=S)Nc1ccc(C(=O)O)c(O)c1	none (no result: PGC1a acetyl inh)
CC(C)NC(=O)N(C)C[C@H]1Oc2ccc(NS(=O)(=O)c3ccc(Cl)cc3)cc2CC(=O)N([C@H](C)CO)C[C@@H]1C	none (no result: SIRT5 inh, S100A4 MyoIIA, DENV2 CPE)
O=C(NCc1ccccc1)c1cc(-c2ccncc2)nc2ccc(S(=O)(=O)N3CCOCC3)cc12	none
CCC/C(=C1/c2ccccc2C(=O)N1c1ccccc1)c1ccc2c(c1)OCCO2	Statin myotox sup 115.1
Cc1ccc(NC(=O)c2nc(S(=O)(=O)Cc3ccccc3C)ncc2Cl)cc1C	SIRT5 inh 15.6 (no result: PGC1a acetyl inh)
C/C=C/c1ccc([C@@H]2[C@H](CO)N(CCC(F)(F)F)C23CN(C(=O)CC2CC2)C3)cc1	none (no result: Statin myotox sup)
CCN(CC)c1ccc(C(=S)N2CCN(c3ccccc3)CC2)cc1	Statin myotox sup 79.8 (no result: SIRT5 inh, S100A4 MyoIIA, DENV2 CPE)
CCN(C[C@H]1N[C@H](CO)[C@@H]1c1ccc(-c2ccc(F)cc2)cc1)C(=O)COC	DENV2 CPE 45
CCCNC(=O)N(C)C[C@@H]1Oc2ncc(C#Cc3ccncc3)cc2C(=O)N([C@H](C)CO)C[C@@H]1C	none
CCNC(=O)[C@@H]1[C@@H](CO)[C@@H]2Cn3c(ccc(/C=C/c4ccccc4)c3=O)[C@H]1N2C(=O)c1ccncc1	none (no result: PGC1a acetyl inh)
c1ccc(Cn2nnnc2CN2CCN(c3ncccn3)CC2)cc1	Statin myotox sup 140 (no result: SIRT5 inh, S100A4 MyoIIA, DENV2 CPE)
CC(C)(C)OC(=O)N[C@@H](CC(=O)OCc1ccccc1)C(=O)O	none (no result: Statin myotox sup)
